In brackets after ≈: the same amount, converted by molar mass.
How the values were obtained:
[1] = system: Mycobacterium tuberculosis; assay: Antimicrobial activity against Mycobacterium tuberculosis H37Rv expressing GFP supplemented with casitone/glucose/tyloxapol assessed as reduction in bacterial growth measured on day 14; type: functional; details: 336 h, time 14 day
Summary of the method: (§1)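 Line 1 medium is 7H9 with ADC and 0.05% Tween80. Line 2 medium is 7H9 with 0.03% casitone, 0.4% glucose and 0.05% tyloxapol. Incubated at 37 °C, 5% CO2, humidified. Fluorescence (ex 485/em 520) read at day 14 and normalised to rifampicin (2× MIC) and 5% DMSO controls. MIC90 is the lowest concentration giving >90% inhibition.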

[2] = system: Mycobacterium tuberculosis; assay: Antimicrobial activity against Mycobacterium tuberculosis H37Rv expressing GFP supplemented with albumin/dextrose/catalase/glucose/tween80 assessed as reduction in bacterial growth measured on day 14; type: functional; details: 336 h, time 14 day; summary of the method: as §1
[3] = Metabolic stability in human liver microsome assessed as parent compound remaining after 30 mins by LC-MS/MS analysis; type: ADME; details: liver microsomes, read-out: Stability
Summary of the method: (§2)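 Compound at 1 µM incubated with liver microsomes at 0.4 mg/mL, 37 °C for 30 min. Human microsomes were mixed gender, rat were male IGS, mouse were male CD1. Quenched with ice-cold acetonitrile containing internal standard and centrifuged. Parent disappearance measured by LC-MS/MS, with half-life and clearance from standard equations.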

[4] = Cytotoxicity against HEK293 cells assessed as reduction in cell viability incubated for 20 hrs by resazurin staining based assay; type: toxicity; details: human
Summary of the method: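 HEK-293 cells grown in DMEM with 10% FBS, seeded at 5×10^3 cells/well into compound-containing plates, 20 h at 37 °C, 5% CO₂. Resazurin added for a further 3 h, fluorescence read at ex 560/em 590 nm. CC₅₀ from sigmoidal dose-response fit (variable top, bottom, slope) of inhibition vs log concentration. Highest concentration tested 32 µg/mL.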

[5] = Metabolic stability in CD-1 mouse liver microsome assessed as intrinsic clearance measured for 30 mins by LC-MS/MS analysis; type: ADME; details: liver microsomes, read-out: CLH; summary of the method: as §2
[6] = Aqueous solubility of compound in PBS at pH6.5 incubated for 24 hrs by shake-flask method; type: physicochemical; details: pH 6.5
Summary of the method: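 Miniaturised shake-flask, 96-well: 4 µL of 10 mM DMSO stock dried down, then phosphate-buffered saline pH 6.5 added; shaken 24 h at 25 °C, centrifuged 3500 g for 15 min. Supernatant quantified by HPLC-DAD against a 10–220 µM calibration curve prepared in DMSO.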

[7] = Metabolic stability in human liver microsome assessed as intrinsic clearance measured for 30 mins by LC-MS/MS analysis; type: ADME; details: liver microsomes, read-out: CLH; summary of the method: as §2
[8] = system: Mycobacterium tuberculosis; assay: Antitubercular activity against Mycobacterium tuberculosis H37Rv assessed as reduction in microbial growth measured for 14 days; type: functional; details: 336 h, time 14 day
Summary of the method: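 Strains were H37Rv, the fluoroquinolone-resistant GyrA G88C mutant, and the dprE1 P116S and C387S mutants. All were cultured in standard Middlebrook 7H9 with ADC supplement.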

[9] = Metabolic stability in CD-1 mouse liver microsome assessed as parent compound remaining after 30 mins by LC-MS/MS analysis; type: ADME; details: liver microsomes, read-out: Stability; summary of the method: as §2
[10] = Lipophilicity, log P of the compound in octanol/buffer incubated for 2 hrs under shaking condition by shake flask based HPLC-UV method; type: physicochemical
Summary of the method: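 LogD at pH 7.4 by miniaturised shake-flask in deep-well plates. Compound partitioned between equal volumes of 1-octanol and PBS pH 7.4, shaken vigorously 2 h at 25 °C. Phases separated, each analysed by HPLC-UV with diode array detection. LogD calculated from peak areas in octanol and buffer.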

[11] = Metabolic stability in rat liver microsome assessed as intrinsic clearance measured for 30 mins by LC-MS/MS analysis; type: ADME; details: liver microsomes, read-out: CLH; summary of the method: as §2
[12] = Metabolic stability in rat liver microsome assessed as parent compound remaining after 30 mins by LC-MS/MS analysis; type: ADME; details: liver microsomes, read-out: Stability; summary of the method: as §2

Compound | MIC90 [1] | MIC90 [2] | also measured
O=C(Nc1cccc(C(F)(F)F)c1)c1cnc2c([N+](=O)[O-])cc(C(F)(F)F)cc2c1Cl | 0.7 µM (≈ 0.325 µg/mL) | 31.2 µM (≈ 14.5 µg/mL) | 
O=C(NCCc1ccc(Cl)cc1)c1c[nH]c2c([N+](=O)[O-])cc(C(F)(F)F)cc2c1=O | < 0.244 µM | < 0.244 µM | remaining at 0.5 h [3]: 75%; CC50 at 20 h [4]: > 20 µM; microsomal CLint [5]: 23 µL/min/mg; solubility thermodynamic at 24 h [6]: < 5 µM; microsomal CLint [7]: 24.3 µL/min/mg; MIC90 [8]: 1.9 µM; remaining at 0.5 h [9]: 76%; logD at 2 h [10]: 4.3; microsomal CLint [11]: 18.4 µL/min/mg; remaining at 0.5 h [12]: 80%
Cc1ccc(CCNC(=O)c2c[nH]c3c([N+](=O)[O-])cc(C(F)(F)F)cc3c2=O)cc1 | > 125 µM | 0.244 µM (≈ 0.102 µg/mL) | 
O=C(NCc1ccc(F)cc1)c1c[nH]c2c([N+](=O)[O-])cc(C(F)(F)F)cc2c1=O | > 125 µM | 8.1 µM (≈ 3.32 µg/mL) | 
O=C(NCc1ccccc1Cl)c1c[nH]c2c([N+](=O)[O-])cc(C(F)(F)F)cc2c1=O | 0.5 µM (≈ 0.213 µg/mL) | 0.8 µM (≈ 0.341 µg/mL) | 
CCOC(=O)c1c[nH]c2c([N+](=O)[O-])cc(C(F)(F)F)cc2c1=O | < 0.244 µM | < 0.244 µM | 
O=C(NCc1cccc(F)c1)c1c[nH]c2c([N+](=O)[O-])cc(C(F)(F)F)cc2c1=O | 0.5 µM (≈ 0.205 µg/mL) | 3 µM (≈ 1.23 µg/mL) | 
O=c1c(Br)c[nH]c2c([N+](=O)[O-])cc(C(F)(F)F)cc12 | 1.6 µM (≈ 0.539 µg/mL) | 16 µM (≈ 5.39 µg/mL) | 
NNC(=O)c1ccncc1 [ISONIAZID] |  |  | MIC90 [8]: 3.5 µM
O=C(NCc1ccc(Cl)cc1)c1c[nH]c2c([N+](=O)[O-])cc(C(F)(F)F)cc2c1=O | > 125 µM | 7.4 µM (≈ 3.15 µg/mL) | 
NNC(=O)c1c[nH]c2c([N+](=O)[O-])cc(C(F)(F)F)cc2c1=O | > 125 µM | > 125 µM | 
O=C(NCc1ccc(F)c(F)c1)c1c[nH]c2c([N+](=O)[O-])cc(C(F)(F)F)cc2c1=O | 7 µM (≈ 2.99 µg/mL) | 31.3 µM (≈ 13.4 µg/mL) | 
O=c1cc[nH]c2c([N+](=O)[O-])cc(C(F)(F)F)cc12 | 62.5 µM (≈ 16.1 µg/mL) | 16 µM (≈ 4.13 µg/mL) | 
O=C(O)c1c[nH]c2c([N+](=O)[O-])cc(C(F)(F)F)cc2c1=O | 62.5 µM (≈ 18.9 µg/mL) | > 125 µM | 
O=C(NCCc1ccc(C(F)(F)F)cc1)c1c[nH]c2c([N+](=O)[O-])cc(C(F)(F)F)cc2c1=O | < 0.244 µM | < 0.244 µM | remaining at 0.5 h [3]: 68%; CC50 at 20 h [4]: > 20 µM; microsomal CLint [5]: 33.3 µL/min/mg; solubility thermodynamic at 24 h [6]: < 5 µM; microsomal CLint [7]: 31.7 µL/min/mg; MIC90 [8]: 0.9 µM; remaining at 0.5 h [9]: 67%; logD at 2 h [10]: 4.4; microsomal CLint [11]: 33.2 µL/min/mg; remaining at 0.5 h [12]: 68%
CO[C@H]1/C=C/O[C@@]2(C)Oc3c(C)c(O)c4c(O)c(c(/C=N/N5CCN(C)CC5)c(O)c4c3C2=O)NC(=O)/C(C)=C\C=C\[C@H](C)[C@H](O)[C@@H](C)[C@@H](O)[C@@H](C)[C@H](OC(C)=O)[C@@H]1C [RIFAMPIN] | 0.01 µM (≈ 0.00823 µg/mL) | 0.01 µM (≈ 0.00823 µg/mL) | 
O=C(NCCc1ccc(F)cc1)c1c[nH]c2c([N+](=O)[O-])cc(C(F)(F)F)cc2c1=O | < 0.244 µM | 0.9 µM (≈ 0.381 µg/mL) | remaining at 0.5 h [3]: 73%; CC50 at 20 h [4]: > 20 µM; microsomal CLint [5]: 48.8 µL/min/mg; solubility thermodynamic at 24 h [6]: < 5 µM; microsomal CLint [7]: 25.9 µL/min/mg; MIC90 [8]: 2 µM; remaining at 0.5 h [9]: 56%; logP at 2 h [10]: 4; microsomal CLint [11]: 23.4 µL/min/mg; remaining at 0.5 h [12]: 75%
Cc1cccc(CNC(=O)c2c[nH]c3c([N+](=O)[O-])cc(C(F)(F)F)cc3c2=O)c1 | < 0.244 µM | 2.9 µM (≈ 1.18 µg/mL) | 
O=C(NCc1cccc(Cl)c1)c1c[nH]c2c([N+](=O)[O-])cc(C(F)(F)F)cc2c1=O | > 125 µM | 2.99 µM (≈ 1.27 µg/mL) | 
COc1c(N2C[C@@H]3CCCN[C@@H]3C2)c(F)cc2c(=O)c(C(=O)O)cn(C3CC3)c12 [MOXIFLOXACIN] |  |  | MIC90 [8]: 0.1 µM
